The record followed here is ChEMBL document CHEMBL2069193 (Bioorg Med Chem Lett, 2012).

One assay concerns CHO. Kind of assay: Cytotoxicity against CHO cells. It counts as cell-based. Particulars: Cricetulus griseus.
Assay [1] has as its system LAD2. Description: Inhibition of human LAD2 cells degranulation preincubated for 30 mins before streptavidin stimulation measured after 30 mins by measuring beta-hexosaminidase activity. It counts as functional, cell-based. In outline: (§1)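 LAD2 mast cells sensitized overnight at 37 °C, 5% CO2 with 100 ng/ml biotin-IgE in StemPro-34 growth medium with 2 mM glutamine and 100 ng/ml SCF. They were washed into release buffer, plated at 10,000 cells/well, given drug for 30 min, then 125 ng/ml streptavidin for 30 min. Supernatant and freeze-thaw lysate were incubated 90 min at 37 °C with 1 mM p-nitrophenyl-N-acetyl-D-glucosamide, citrate pH 4.5.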

Assay [2] concerns LAD2. Kind of assay: Inhibition of human LAD2 cells degranulation at 1 uM preincubated for 30 mins before streptavidin stimulation measured after 30 mins by measuring beta-hexosaminidase activity. It counts as functional. In short, it runs like this: as §1
The target in assay [3] is Fibroblast growth factor receptor 3 (Homo sapiens) (UniProt P22607). Description: Inhibition of human FGFR3 at 1 uM.
Assay [4] deals with Macrophage colony-stimulating factor 1 receptor (Homo sapiens) (UniProt P07333). Description: Inhibition of human Fms at 1 uM.
For assay [5], the target named is Tyrosine-protein kinase BTK (Homo sapiens) (UniProt Q06187). Description: Inhibition of human BTK at 1 uM.
Assay [6] concerns the target Tyrosine-protein kinase Fgr (Homo sapiens) (UniProt P09769). Kind of assay: Inhibition of human Fgr at 1 uM.
Assay [7] concerns the target Tyrosine-protein kinase Fyn (Homo sapiens) (UniProt P06241). Description: Inhibition of human Fyn at 1 uM.
The target in assay [8] is Protein kinase C beta type (Homo sapiens) (UniProt P05771). Kind of assay: Inhibition of human PKCbeta2 at 1 uM.
Assay [9] concerns the target Hepatocyte growth factor receptor (Homo sapiens) (UniProt P08581). Description: Inhibition of human Met at 1 uM.
Assay [10] addresses 3-phosphoinositide-dependent protein kinase 1 (PDPK1) (Homo sapiens) (UniProt O15530). Kind of assay: Inhibition of human PDK1 at 1 uM.
Assay [11] has as its target Tyrosine-protein kinase Lyn (Homo sapiens) (UniProt P07948). Kind of assay: Inhibition of human Lyn at 1 uM.
For assay [12], the target named is MAP kinase-activated protein kinase 5 (Homo sapiens) (UniProt Q8IW41). Kind of assay: Inhibition of human PRAK at 1 uM.
Assay [13] concerns the target Protein-tyrosine kinase 2-beta (Homo sapiens) (UniProt Q14289). Description: Inhibition of human Pyk2 at 1 uM.
For assay [14], the target named is Proto-oncogene tyrosine-protein kinase Src (Homo sapiens) (UniProt P12931). Kind of assay: Inhibition of human cSRC at 1 uM.
The target of assay [15] is Inhibitor of nuclear factor kappa-B kinase subunit beta (Homo sapiens) (UniProt O14920). Kind of assay: Inhibition of human IKKbeta at 1 uM.
The target in assay [16] is Protein kinase C gamma type (Homo sapiens) (UniProt P05129). Description: Inhibition of human PKCgamma at 1 uM.
Assay [17] deals with Cyclin-dependent kinase 1/cyclin B1 (Homo sapiens) (UniProt P06493+P14635). Kind of assay: Inhibition of human CDK1/cyclinB at 1 uM. It counts as protein-complex assay.
Assay [18] addresses Tyrosine-protein kinase receptor UFO (Homo sapiens) (UniProt P30530). Kind of assay: Inhibition of human Axl at 1 uM.
Assay [19] deals with Mitogen-activated protein kinase 10 (Homo sapiens) (UniProt P53779). Kind of assay: Inhibition of human JNK3 at 1 uM.
The target of assay [20] is Rho-associated protein kinase 2 (Homo sapiens) (UniProt O75116). Kind of assay: Inhibition of human ROCK2 at 1 uM.
For assay [21], the target named is Serine/threonine-protein kinase pim-1 (Homo sapiens) (UniProt P11309). Kind of assay: Inhibition of human Pim-1 at 1 uM.
Assay [22] concerns the target Tyrosine-protein kinase ZAP-70 (Homo sapiens) (UniProt P43403). Description: Inhibition of human ZAP70 at 1 uM.
For assay [23], the target named is Casein kinase I isoform delta (Homo sapiens) (UniProt P48730). Description: Inhibition of human CK1delta at 1 uM.
The target of assay [24] is Glycogen synthase kinase-3 beta (Homo sapiens) (UniProt P49841). Kind of assay: Inhibition of human GSK3beta at 1 uM.
Assay [25] concerns the target Glycogen synthase kinase-3 alpha (Homo sapiens) (UniProt P49840). Description: Inhibition of human GSK3alpha at 1 uM.
For assay [26], the target named is High affinity nerve growth factor receptor (Homo sapiens) (UniProt P04629). Kind of assay: Inhibition of human TrkA at 1 uM.
Assay [27] concerns the target Serine/threonine-protein kinase Chk1 (Homo sapiens) (UniProt O14757). Kind of assay: Inhibition of human CHK1 at 1 uM.
For assay [28], the target named is Tyrosine-protein kinase Lck (Homo sapiens) (UniProt P06239). Description: Inhibition of human Lck at 1 uM.
Assay [29] addresses Protein kinase C epsilon type (Homo sapiens) (UniProt Q02156). Description: Inhibition of human PKCepsilon at 1 uM.
Assay [30] deals with Tyrosine-protein kinase HCK (Homo sapiens) (UniProt P08631). Kind of assay: Inhibition of human Hck at 1 uM.
Assay [31] deals with Tyrosine-protein kinase ITK/TSK (Homo sapiens) (UniProt Q08881). Description: Inhibition of human Itk at 1 uM.
Assay [32] addresses Calcium/calmodulin-dependent protein kinase type II subunit delta (Homo sapiens) (UniProt Q13557). Kind of assay: Inhibition of human CaMK2delta at 1 uM.
Assay [33] deals with Proto-oncogene tyrosine-protein kinase receptor Ret (Homo sapiens) (UniProt P07949). Kind of assay: Inhibition of human Ret at 1 uM.
The target in assay [34] is Mitogen-activated protein kinase kinase kinase 7 (Homo sapiens) (UniProt O43318). Kind of assay: Inhibition of human TAK1 at 1 uM.
For assay [35], the target named is Ribosomal protein S6 kinase alpha-6 (Homo sapiens) (UniProt Q9UK32). Kind of assay: Inhibition of human Rsk4 at 1 uM.
Assay [36] deals with Tyrosine-protein kinase Yes (Homo sapiens) (UniProt P07947). Kind of assay: Inhibition of human Yes at 1 uM.
In assay [37] the target is Aurora kinase A (Homo sapiens) (UniProt O14965). Description: Inhibition of human Aurora-A at 1 uM.
In assay [38] the target is Receptor-type tyrosine-protein kinase FLT3 (Homo sapiens) (UniProt P36888). Description: Inhibition of human Flt3 at 1 uM.
The target of assay [39] is Vascular endothelial growth factor receptor 1 (Homo sapiens) (UniProt P17948). Description: Inhibition of human Flt1 at 1 uM.
Assay [40] has as its target Focal adhesion kinase 1 (Homo sapiens) (UniProt Q05397). Kind of assay: Inhibition of human FAK at 1 uM.
Assay [41] deals with Dual specificity mitogen-activated protein kinase kinase 6 (Homo sapiens) (UniProt P52564). Kind of assay: Inhibition of human MKK6 at 1 uM.
Assay [42] addresses ALK tyrosine kinase receptor (Homo sapiens) (UniProt Q9UM73). Description: Inhibition of human Alk at 1 uM.

Sequence of Tyrosine-protein kinase BTK (Homo sapiens) (Q06187 whole entry): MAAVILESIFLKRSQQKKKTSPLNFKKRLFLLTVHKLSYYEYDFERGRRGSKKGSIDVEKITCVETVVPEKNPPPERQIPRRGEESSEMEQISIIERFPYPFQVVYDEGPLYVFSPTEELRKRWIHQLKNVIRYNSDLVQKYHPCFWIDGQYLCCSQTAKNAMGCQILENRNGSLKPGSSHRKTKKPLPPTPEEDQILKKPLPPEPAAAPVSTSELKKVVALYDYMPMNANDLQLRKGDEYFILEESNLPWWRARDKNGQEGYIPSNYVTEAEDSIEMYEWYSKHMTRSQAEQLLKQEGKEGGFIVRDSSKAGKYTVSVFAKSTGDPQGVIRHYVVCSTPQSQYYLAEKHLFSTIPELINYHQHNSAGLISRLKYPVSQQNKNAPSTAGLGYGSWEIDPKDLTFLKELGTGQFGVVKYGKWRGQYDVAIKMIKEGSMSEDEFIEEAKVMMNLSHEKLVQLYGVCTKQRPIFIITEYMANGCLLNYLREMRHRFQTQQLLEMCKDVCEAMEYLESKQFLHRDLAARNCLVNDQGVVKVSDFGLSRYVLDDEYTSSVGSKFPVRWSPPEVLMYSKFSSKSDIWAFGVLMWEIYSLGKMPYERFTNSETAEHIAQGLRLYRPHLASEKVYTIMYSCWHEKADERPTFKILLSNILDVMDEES
Sequence of Glycogen synthase kinase-3 alpha (Homo sapiens) (P49840 2-483 limits assumed): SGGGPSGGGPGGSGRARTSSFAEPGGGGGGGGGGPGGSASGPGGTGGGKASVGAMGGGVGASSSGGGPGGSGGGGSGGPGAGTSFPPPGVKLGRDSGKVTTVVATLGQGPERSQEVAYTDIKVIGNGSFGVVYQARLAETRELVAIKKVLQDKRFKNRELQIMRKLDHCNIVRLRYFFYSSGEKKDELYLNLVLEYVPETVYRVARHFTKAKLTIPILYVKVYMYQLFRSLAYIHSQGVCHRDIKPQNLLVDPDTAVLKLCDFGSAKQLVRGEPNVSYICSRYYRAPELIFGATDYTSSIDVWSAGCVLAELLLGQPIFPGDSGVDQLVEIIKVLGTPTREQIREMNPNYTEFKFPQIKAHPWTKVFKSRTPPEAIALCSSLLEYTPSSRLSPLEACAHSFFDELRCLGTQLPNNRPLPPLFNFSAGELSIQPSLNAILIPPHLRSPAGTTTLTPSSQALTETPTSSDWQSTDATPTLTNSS
Sequence of Cyclin-dependent kinase 1/cyclin B1 (Homo sapiens) (P06493 whole entry, looked up): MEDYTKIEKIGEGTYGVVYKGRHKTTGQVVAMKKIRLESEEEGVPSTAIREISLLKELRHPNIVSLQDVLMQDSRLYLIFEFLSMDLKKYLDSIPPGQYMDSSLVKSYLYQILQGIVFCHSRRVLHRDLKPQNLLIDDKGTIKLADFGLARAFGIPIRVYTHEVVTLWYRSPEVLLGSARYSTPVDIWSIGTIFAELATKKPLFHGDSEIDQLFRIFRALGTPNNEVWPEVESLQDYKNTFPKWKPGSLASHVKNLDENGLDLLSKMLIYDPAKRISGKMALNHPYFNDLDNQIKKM
Sequence of Cyclin-dependent kinase 1/cyclin B1 (Homo sapiens) (P14635 whole entry, looked up): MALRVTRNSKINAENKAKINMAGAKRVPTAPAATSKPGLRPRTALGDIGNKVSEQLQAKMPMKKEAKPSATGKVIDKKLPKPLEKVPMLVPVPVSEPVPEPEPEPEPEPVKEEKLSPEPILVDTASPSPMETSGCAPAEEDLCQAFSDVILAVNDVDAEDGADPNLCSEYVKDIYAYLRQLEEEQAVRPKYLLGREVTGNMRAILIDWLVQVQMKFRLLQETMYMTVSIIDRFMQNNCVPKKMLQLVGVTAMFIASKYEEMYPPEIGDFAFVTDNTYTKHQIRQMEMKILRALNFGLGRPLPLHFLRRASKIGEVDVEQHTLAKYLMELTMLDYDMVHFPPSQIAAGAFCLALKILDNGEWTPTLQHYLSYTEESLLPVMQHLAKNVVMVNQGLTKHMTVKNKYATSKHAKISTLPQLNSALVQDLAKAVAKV
Sequence of ALK tyrosine kinase receptor (Homo sapiens) (Q9UM73 19-1620 limits assumed): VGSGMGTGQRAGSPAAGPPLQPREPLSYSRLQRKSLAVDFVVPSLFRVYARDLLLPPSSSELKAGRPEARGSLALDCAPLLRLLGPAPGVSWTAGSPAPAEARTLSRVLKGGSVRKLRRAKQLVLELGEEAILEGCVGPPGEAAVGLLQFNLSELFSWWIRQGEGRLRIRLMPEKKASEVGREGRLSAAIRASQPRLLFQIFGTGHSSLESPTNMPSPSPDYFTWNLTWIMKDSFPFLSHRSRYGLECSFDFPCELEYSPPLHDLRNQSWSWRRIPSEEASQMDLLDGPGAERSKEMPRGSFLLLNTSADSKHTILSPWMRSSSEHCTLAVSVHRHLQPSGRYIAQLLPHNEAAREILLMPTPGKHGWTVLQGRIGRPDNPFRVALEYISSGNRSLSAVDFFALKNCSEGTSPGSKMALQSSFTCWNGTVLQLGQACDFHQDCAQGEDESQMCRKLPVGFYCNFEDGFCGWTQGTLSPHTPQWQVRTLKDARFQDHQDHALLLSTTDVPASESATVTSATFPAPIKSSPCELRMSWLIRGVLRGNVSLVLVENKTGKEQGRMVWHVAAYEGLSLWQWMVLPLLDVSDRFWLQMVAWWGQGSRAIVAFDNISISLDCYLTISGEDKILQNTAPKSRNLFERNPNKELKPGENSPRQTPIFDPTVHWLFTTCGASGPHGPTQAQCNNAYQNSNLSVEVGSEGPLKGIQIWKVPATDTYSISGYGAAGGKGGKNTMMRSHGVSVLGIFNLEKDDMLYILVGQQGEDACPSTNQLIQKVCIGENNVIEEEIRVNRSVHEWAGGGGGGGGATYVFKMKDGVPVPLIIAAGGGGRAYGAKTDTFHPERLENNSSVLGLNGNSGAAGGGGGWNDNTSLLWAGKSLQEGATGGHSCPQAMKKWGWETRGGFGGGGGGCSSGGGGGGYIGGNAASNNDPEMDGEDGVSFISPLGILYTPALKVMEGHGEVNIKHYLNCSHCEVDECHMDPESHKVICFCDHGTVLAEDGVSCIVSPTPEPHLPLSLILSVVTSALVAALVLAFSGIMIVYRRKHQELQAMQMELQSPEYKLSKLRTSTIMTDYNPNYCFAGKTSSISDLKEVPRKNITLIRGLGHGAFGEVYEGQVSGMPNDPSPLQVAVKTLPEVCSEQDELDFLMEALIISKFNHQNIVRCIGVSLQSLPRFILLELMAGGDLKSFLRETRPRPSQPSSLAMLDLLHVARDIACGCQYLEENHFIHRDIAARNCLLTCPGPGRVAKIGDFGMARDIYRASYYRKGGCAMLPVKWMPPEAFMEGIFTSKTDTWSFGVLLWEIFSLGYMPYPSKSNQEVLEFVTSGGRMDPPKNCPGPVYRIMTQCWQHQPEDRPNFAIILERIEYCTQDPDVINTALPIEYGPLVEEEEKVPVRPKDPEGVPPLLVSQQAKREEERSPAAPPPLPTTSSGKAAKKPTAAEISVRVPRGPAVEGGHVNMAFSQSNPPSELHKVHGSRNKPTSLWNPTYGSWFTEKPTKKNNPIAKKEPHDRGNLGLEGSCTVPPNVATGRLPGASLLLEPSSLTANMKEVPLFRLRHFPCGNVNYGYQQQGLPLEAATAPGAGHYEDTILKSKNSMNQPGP
Sequence of 3-phosphoinositide-dependent protein kinase 1 (PDPK1) (Homo sapiens) (O15530 whole entry, looked up): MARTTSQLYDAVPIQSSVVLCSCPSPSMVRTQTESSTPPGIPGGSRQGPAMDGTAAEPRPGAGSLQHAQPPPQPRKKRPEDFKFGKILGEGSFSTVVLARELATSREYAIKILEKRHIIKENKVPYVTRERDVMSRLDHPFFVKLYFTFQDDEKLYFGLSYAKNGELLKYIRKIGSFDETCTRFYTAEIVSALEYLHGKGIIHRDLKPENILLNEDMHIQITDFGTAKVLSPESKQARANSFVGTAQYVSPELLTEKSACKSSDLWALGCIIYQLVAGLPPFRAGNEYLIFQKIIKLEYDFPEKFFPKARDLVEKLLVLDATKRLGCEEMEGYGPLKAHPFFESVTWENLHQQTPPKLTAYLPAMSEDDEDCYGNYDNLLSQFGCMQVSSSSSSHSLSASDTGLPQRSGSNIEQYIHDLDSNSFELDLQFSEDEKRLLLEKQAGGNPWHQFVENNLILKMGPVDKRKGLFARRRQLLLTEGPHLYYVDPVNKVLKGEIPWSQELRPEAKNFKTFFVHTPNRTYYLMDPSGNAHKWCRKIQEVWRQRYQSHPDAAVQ
Sequence of Tyrosine-protein kinase Fgr (Homo sapiens) (P09769 2-529 limits assumed): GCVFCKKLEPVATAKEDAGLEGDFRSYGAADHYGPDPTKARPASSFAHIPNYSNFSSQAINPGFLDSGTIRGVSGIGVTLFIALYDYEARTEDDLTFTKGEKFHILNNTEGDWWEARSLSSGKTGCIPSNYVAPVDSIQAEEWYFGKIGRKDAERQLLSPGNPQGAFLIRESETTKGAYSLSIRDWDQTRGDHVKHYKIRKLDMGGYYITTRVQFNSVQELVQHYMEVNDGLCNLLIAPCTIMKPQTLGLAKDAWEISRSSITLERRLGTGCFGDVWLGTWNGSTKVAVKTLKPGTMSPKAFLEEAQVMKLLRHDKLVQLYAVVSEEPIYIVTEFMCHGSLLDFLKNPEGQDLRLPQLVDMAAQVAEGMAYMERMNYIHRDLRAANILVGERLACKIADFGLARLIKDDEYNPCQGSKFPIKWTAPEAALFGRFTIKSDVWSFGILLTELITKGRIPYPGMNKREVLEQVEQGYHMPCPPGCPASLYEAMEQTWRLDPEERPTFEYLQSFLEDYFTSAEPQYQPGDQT
Sequence of Mitogen-activated protein kinase 10 (Homo sapiens) (P53779 whole entry): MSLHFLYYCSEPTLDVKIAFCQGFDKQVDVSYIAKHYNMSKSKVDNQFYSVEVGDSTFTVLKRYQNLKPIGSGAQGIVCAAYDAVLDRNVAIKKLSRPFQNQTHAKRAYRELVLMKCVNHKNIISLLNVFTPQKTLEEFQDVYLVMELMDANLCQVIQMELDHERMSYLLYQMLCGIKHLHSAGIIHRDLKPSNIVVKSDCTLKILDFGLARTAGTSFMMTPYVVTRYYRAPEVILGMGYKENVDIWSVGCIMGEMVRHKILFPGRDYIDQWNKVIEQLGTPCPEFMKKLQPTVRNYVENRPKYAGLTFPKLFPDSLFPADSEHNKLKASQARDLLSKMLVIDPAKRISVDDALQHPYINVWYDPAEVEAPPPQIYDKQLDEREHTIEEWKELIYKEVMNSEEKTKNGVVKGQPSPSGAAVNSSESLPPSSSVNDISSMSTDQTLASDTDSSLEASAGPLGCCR

Broadly, the IC50 is the concentration needed to halve the response being measured. Higher therefore signals weaker potency. In the case of `O=C(O)c1ccc(C(=O)Nc2cc(Nc3cnccn3)nc(-c3ccnc(N4CCNCC4)c3)c2)cc1`, the IC50 is more than 20000 nM with CHO and 140 nM with LAD2 [1].

A word on the inhibition: it is the share of the control response that was lost under treatment. Take `O=C(Nc1cc(Nc2cnccn2)nc(-c2ccnc(N3CCNCC3)c2)c1)C1CCNCC1`: the IC50 in the assay with CHO is more than 20000 nM. Also, in the assay with LAD2 [2], at 1 µM the inhibition was 14%.

As to `O=C(Cc1cccnc1)Nc1cc(Nc2cnccn2)nc(-c2ccnc(N3CCNCC3)c2)c1`, the IC50 with CHO was more than 20000 nM; in the assay with LAD2 [1] it was 352 nM.

Consider `Nc1cc(Nc2cnccn2)nc(-c2ccnc(N3CCNCC3)c2)c1`, for which the inhibition in assay [3] was less than 50%; in assay [4] it was less than 50%; in assay [5], more than 50%; in assay [6] it was more than 50%; in assay [7] it was less than 50%; in assay [8], less than 50%. The inhibition was less than 50% in [9]; less than 50% in assay [10]; more than 50% in assay [11]; less than 50% in assay [12]; less than 50% in [13]; more than 50% in [14]. Besides, the inhibition in [15], in [16], in [17], in assay [18], in [19] and in assay [20] was less than 50% throughout. For the same molecule, the inhibition is less than 50% in assay [21]; less than 50% in [22]; less than 50% in assay [23]; less than 50% in assay [24]; more than 50% in assay [25]; less than 50% in assay [26]. Also, the inhibition in [27] is less than 50%; in assay [28], more than 50%; in assay [29], less than 50%; in assay [30] it was more than 50%; in assay [31], more than 50%; in assay [32] it was less than 50%. The inhibition in assay [33] is more than 50%; in assay [34], less than 50%; in assay [35], less than 50%; in assay [36] it was more than 50%; in [37], less than 50%; in assay [38] it was more than 50%. In addition, the inhibition in assay [39], in assay [40], in [41] and in [42] was less than 50% throughout. For the same molecule, the 50% inhibitory concentration (IC50) with CHO was more than 20000 nM; in the assay with LAD2 [1], 118 nM.

In the case of `Cc1cc(C(=O)Nc2cc(Nc3cnccn3)nc(-c3ccnc(N4CCNCC4)c3)c2)n(C)n1`, the IC50 in the assay on CHO was more than 20000 nM; with LAD2 [1], 169 nM.

Consider `CNc1cc(Nc2cnccn2)nc(-c2ccnc(N3CCNCC3)c2)c1`, for which the results for the concentration for half-maximal inhibition (IC50) with CHO and with LAD2 [1] were more than 20000 nM and 188 nM, respectively.

For `O=C(Nc1cc(Nc2cnccn2)nc(-c2ccnc(N3CCNCC3)c2)c1)c1cncnc1`, the values for the IC50 with CHO and in the assay with LAD2 [1] were more than 20000 nM and 331 nM, respectively.

As for `Oc1ccc(CNc2cc(Nc3cnccn3)nc(-c3ccnc(N4CCNCC4)c3)c2)cc1`, the IC50 with CHO was more than 20000 nM; with LAD2 [1], 585 nM.

For `O=C(Nc1cc(Nc2cnccn2)nc(-c2ccnc(N3CCNCC3)c2)c1)c1ccc(C(=O)O)nc1`, the IC50 is more than 20000 nM in the assay with CHO and 204 nM with LAD2 [1].

The molecule `Cc1ccnc(Nc2cccc(-c3ccnc(N4CCNCC4)c3)n2)c1` returned an IC50 with CHO of 1000 nM.

Regarding `CC(=O)N1CCC(C(=O)Nc2cc(Nc3cnccn3)nc(-c3ccnc(N4CCNCC4)c3)c2)CC1`, the IC50 was more than 20000 nM in the assay on CHO and 1000 nM in the assay with LAD2 [1].

As to `O=C(Nc1cc(Nc2cnccn2)nc(-c2ccnc(N3CCNCC3)c2)c1)c1ccccc1`, the IC50 with CHO is more than 20000 nM; in the assay on LAD2 [1] it was 362 nM.

The molecule `c1cc(-c2cccc(Nc3cnccn3)n2)cc(N2CCNCC2)c1` registered an IC50 with CHO of more than 15000 nM.

For `FC(F)(F)c1ccnc(Nc2cccc(-c3cccc(N4CCNCC4)c3)n2)c1`, 1000 nM corresponded to half-maximal inhibition with CHO (IC50).

As to `FC(F)(F)c1ccnc(Nc2cccc(-c3ccnc(N4CCNCC4)c3)n2)c1`, the IC50 with CHO worked out at 1000 nM.

As to `O=C(Nc1cc(Nc2cnccn2)nc(-c2ccnc(N3CCNCC3)c2)c1)c1cccnc1`, the IC50 was more than 20000 nM with CHO and 122 nM with LAD2 [1].

For `c1cc(Nc2cnccn2)nc(-c2ccnc(N3CCNCC3)c2)c1`, the IC50 in the assay with CHO was more than 15000 nM.
